Source: ChEMBL document CHEMBL4814000, “Discovery of β-carboline-(phenylsulfonyl)furoxan hybrids as potential anti-breast cancer agents” (Bioorg Med Chem Lett, 2021)
The source made the active and inactive calls. No cut-off for these calls is given here.

Assays:
[1] = Nitric oxide releasing activity assessed as amount of NO release measured up to 24 hrs by Griess assay; format: functional; conditions: time hrs <=24
Summary of the method: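 Griess assay measuring NO released by compounds in vitro over time; values are averages of three independent experiments.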

MCF7 = assay: Antiproliferative activity against human MCF7 cells assessed as reduction in cell viability incubated for 72 hrs by CCK-8 assay; format: functional, cell-based; conditions: MCF7, 72 h
Summary of the method: (§1)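 CCK-8 viability assay on MCF-7 or MDA-MB-231 cells after 72 h compound exposure; IC50 taken as half inhibitory concentration, reported as mean ± SD of three independent experiments.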

MDA-MB-231 = assay: Antiproliferative activity against human MDA-MB-231 cells assessed as reduction in cell viability incubated for 72 hrs by CCK-8 assay; format: functional, cell-based; conditions: MDA-MB-231, 72 h; summary of the method: as §1

| IC50 (MCF7) | IC50 (MDA-MB-231) | SMILES | Activity [1] |
| --- | --- | --- | --- |
| 1.45 µM | 0.87 µM | COc1ccc(-c2nc(C(=O)NCCOc3no[n+]([O-])c3S(=O)(=O)c3ccccc3)cc3c2[nH]c2ccccc23)cc1 | Active |
| 5.36 µM | 2.98 µM | COc1ccc(-c2nc(C(=O)OCCCCCCOc3no[n+]([O-])c3S(=O)(=O)c3ccccc3)cc3c2[nH]c2ccccc23)cc1 | Active |
| 2.92 µM | 4.26 µM | COc1ccc(-c2nc(C(=O)OCCCCOc3no[n+]([O-])c3S(=O)(=O)c3ccccc3)cc3c2[nH]c2ccccc23)cc1 |  |
| 2.35 µM | 1.16 µM | COc1ccc(-c2nc(C(=O)OCC#CCOc3no[n+]([O-])c3S(=O)(=O)c3ccccc3)cc3c2[nH]c2ccccc23)cc1 |  |
| 4.64 µM | 7.96 µM | O=C(OCCCOc1no[n+]([O-])c1S(=O)(=O)c1ccccc1)c1cc2c(cn1)[nH]c1ccccc12 |  |
| 4.88 µM | 2.24 µM | Cc1nc(C(=O)OCCCOc2no[n+]([O-])c2S(=O)(=O)c2ccccc2)cc2c1[nH]c1ccccc12 |  |
| 3.92 µM | 2.53 µM | COc1ccc(-c2nc(C(=O)OCCOCCOc3no[n+]([O-])c3S(=O)(=O)c3ccccc3)cc3c2[nH]c2ccccc23)cc1 |  |
| 1.56 µM | 2.27 µM | COc1ccc(-c2nc(C(=O)NCC(C)Oc3no[n+]([O-])c3S(=O)(=O)c3ccccc3)cc3c2[nH]c2ccccc23)cc1 (centres undefined) | Active |
| 6.85 µM | 5.75 µM | Cc1nc(C(=O)OCCCCCCOc2no[n+]([O-])c2S(=O)(=O)c2ccccc2)cc2c1[nH]c1ccccc12 |  |
| 1.33 µM | 0.92 µM | COc1ccc(-c2nc(C(=O)N3CCN(CCOc4no[n+]([O-])c4S(=O)(=O)c4ccccc4)CC3)cc3c2[nH]c2ccccc23)cc1 | Active |
| 4.8 µM | 3.59 µM | COc1ccc(-c2nc(C(=O)OCCOc3no[n+]([O-])c3S(=O)(=O)c3ccccc3)cc3c2[nH]c2ccccc23)cc1 | Active |
| 4.28 µM | 4.54 µM | Cc1nc(C(=O)OCCCCOc2no[n+]([O-])c2S(=O)(=O)c2ccccc2)cc2c1[nH]c1ccccc12 |  |
| 3.49 µM | 2.86 µM | COc1ccc(-c2nc(C(=O)OCCCOc3no[n+]([O-])c3S(=O)(=O)c3ccccc3)cc3c2[nH]c2ccccc23)cc1 |  |
| 4.58 µM | 7.46 µM | Cc1nc(C(=O)OCCOc2no[n+]([O-])c2S(=O)(=O)c2ccccc2)cc2c1[nH]c1ccccc12 |  |

More lines, now with the values behind:

| SMILES | IC50 (MCF7) | IC50 (MDA-MB-231) | Activity [1] |
| --- | --- | --- | --- |
| Cc1nc(C(=O)NCCCOc2no[n+]([O-])c2S(=O)(=O)c2ccccc2)cc2c1[nH]c1ccccc12 | 2.97 µM | 1.62 µM |  |
| Cc1nc(C(=O)OCCOCCOc2no[n+]([O-])c2S(=O)(=O)c2ccccc2)cc2c1[nH]c1ccccc12 | 5.89 µM | 7.67 µM |  |
| Cc1nc(C(=O)N2CCN(CCOc3no[n+]([O-])c3S(=O)(=O)c3ccccc3)CC2)cc2c1[nH]c1ccccc12 | 3.29 µM | 3.47 µM |  |
| O=C(OCC#CCOc1no[n+]([O-])c1S(=O)(=O)c1ccccc1)c1cc2c(cn1)[nH]c1ccccc12 | 5.27 µM | 5.89 µM |  |
| O=C(NCCOc1no[n+]([O-])c1S(=O)(=O)c1ccccc1)c1cc2c(cn1)[nH]c1ccccc12 | 7.53 µM | 6.75 µM |  |
| COc1cccc2c1C(=O)c1c(O)c3c(c(O)c1C2=O)C[C@@](O)(C(=O)CO)C[C@@H]3O[C@H]1C[C@H](N)[C@H](O)[C@H](C)O1 [DOXORUBICIN] |  | 2.86 µM |  |
| O=C(c1cc2c(cn1)[nH]c1ccccc12)N1CCN(CCOc2no[n+]([O-])c2S(=O)(=O)c2ccccc2)CC1 | 8.28 µM | 6.83 µM |  |
| O=C(OCCCCCCOc1no[n+]([O-])c1S(=O)(=O)c1ccccc1)c1cc2c(cn1)[nH]c1ccccc12 | 13.7 µM | 8.87 µM |  |
| Cc1nc(C(=O)O)cc2c1[nH]c1ccccc12 [HARMAN-3-CARBOXYLIC ACID] | 19.2 µM | 22.6 µM |  |
| Cc1nc(C(=O)NCCOc2no[n+]([O-])c2S(=O)(=O)c2ccccc2)cc2c1[nH]c1ccccc12 | 4.96 µM | 3.84 µM |  |
| Cc1nc(C(=O)OCC#CCOc2no[n+]([O-])c2S(=O)(=O)c2ccccc2)cc2c1[nH]c1ccccc12 | 8.86 µM | 6.91 µM |  |
| O=C(OCCOCCOc1no[n+]([O-])c1S(=O)(=O)c1ccccc1)c1cc2c(cn1)[nH]c1ccccc12 | 19 µM | 15.8 µM |  |
| COc1ccc2c(c1)[nH]c1c(C)nccc12 [HARMINE] | 16.9 µM | 21.9 µM |  |
| O=C(O)c1cc2c(cn1)[nH]c1ccccc12 | > 30 µM | > 30 µM |  |
| Cc1nc(C(=O)NCC(C)Oc2no[n+]([O-])c2S(=O)(=O)c2ccccc2)cc2c1[nH]c1ccccc12 (centres undefined) | 3.8 µM | 2.2 µM |  |
| O=C(NCCCOc1no[n+]([O-])c1S(=O)(=O)c1ccccc1)c1cc2c(cn1)[nH]c1ccccc12 | 4.64 µM | 7.5 µM |  |
| O=C(OCCCCOc1no[n+]([O-])c1S(=O)(=O)c1ccccc1)c1cc2c(cn1)[nH]c1ccccc12 | 9.57 µM | 12.5 µM |  |
| O=S(=O)(c1ccccc1)c1no[n+]([O-])c1S(=O)(=O)c1ccccc1 | 3.92 µM | 4.84 µM |  |
| COc1ccc(-c2nc(C(=O)O)cc3c2[nH]c2ccccc23)cc1 | 14.3 µM | 12.6 µM |  |
| O=C(OCCOc1no[n+]([O-])c1S(=O)(=O)c1ccccc1)c1cc2c(cn1)[nH]c1ccccc12 | 11.5 µM | 9.56 µM |  |
| CC(CNC(=O)c1cc2c(cn1)[nH]c1ccccc12)Oc1no[n+]([O-])c1S(=O)(=O)c1ccccc1 (centres undefined) | 6.94 µM | 5.97 µM |  |
